The values below come from ChEMBL document CHEMBL1123347, “Topical nonsteroidal antipsoriatic agents. 1. 1,2,3,4-Tetraoxygenated naphthalene derivatives” (J Med Chem, 1986).

Series [1] in a line: Partition coefficient (logP). The series is classed as physicochemical. The following applies: octanol/water. In short, it runs like this: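 Lipophilicity (log P) measured by 1-octanol-coated reversed-phase HPLC. The mobile phase is pH 7.4 PBS saturated with 1-octanol, run on RP-18 or C-18 packing. A second system is linked to the first through overlapping series. For the most lipophilic analogues that could not be detected, log P is calculated from Free-Wilson-derived substituent constants assuming additivity.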

In series [2] the test system is Mus musculus. As to the kind of experiment: Compound was tested for inhibition of arachidonic acid induced mouse ear edema at 2 mg of dose; I=Insoluble. The series is classed as functional, organism-based. The method, boiled down:
(§1)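 Mouse ear edema induced by arachidonic acid (dissolved in acetone at 100 mg/mL). Test agent is applied topically in acetone, 2 mg/0.02 mL per total dose, 60 min before arachidonic acid. Ear edema is read 1 h later as the weight gain of an 8-mm-diameter ear plug. It is compared with acetone-only and arachidonic acid-only controls run in the same experiment. n = 8 per group; percent inhibition is reported as mean.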

Series [3] can be described thus: Statistical significance, p values as compared to positive control by students t-test; I=Insoluble. The series is classed as ADME. In short, it runs like this:
(§2)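 Same arachidonic acid ear-edema model: 2 mg total topical dose in acetone, given 60 min before arachidonic acid, with 8 animals per group. Edema is measured by ear plug weight 1 h after arachidonic acid. p values come from Student's t-test against the concurrent arachidonic acid positive control. Thresholds are given as + (≤0.05) and so on.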

Series [4] can be described thus: Statistical significance, p values as compared to positive control by students t-test. The series is classed as ADME. In short, it runs like this: as §2
Series [5] relates to Mus musculus. Description: Compound was tested for inhibition of arachidonic acid induced mouse ear edema at 2 mg of dose. The series is classed as functional. In short, it runs like this:
as §1

Series [6] in a line: Statistical significance, p values as compared to positive control by students t-test; NS=Not significant. The series is classed as ADME. The method, boiled down:
as §2

For `CC(C)(C)C(=O)Oc1c(Oc2ccccc2)c(Oc2ccccc2)c(OC(=O)C(C)(C)C)c2cc(Cl)ccc12`, the logP – broadly, the decadic logarithm of the partition coefficient of the neutral form, usually between octanol and water – in series [1] was 8.7. In series [2], the inhibition entry is listed as “Insoluble”.

Compound `CC(C)(C)C(=O)Oc1c(Oc2ccccc2)c(Oc2ccccc2)c(OC(=O)C(C)(C)C)c2ccccc12` showed a logP in series [1] of 7.8. In addition, the inhibition result in series [2] is listed as “Insoluble”. Besides, the Significance entry in series [3] is reported as “Insoluble”.

Take `COc1c(OC)c(OC(C)=O)c2cc(Cl)ccc2c1OC(C)=O` [LONAPALENE]: in series [1], the lipophilicity (logP) worked out at 3.26. In series [4], the Significance entry is “<= 0.001”. Also, the Inhibition (as a rule, the change of the read-out against control, counted positive when it falls) in series [5] was 54%.

For the compound `COc1c(OC)c(OC(=O)C(C)(C)C)c2cc(C)ccc2c1OC(=O)C(C)(C)C`, the lipophilicity (logP) in series [1] was found to be 6.1. In addition, the Significance result in series [6] is listed as “Not Active”. Also, the Inhibition in series [5] came to 11%.

In the case of `CCC(=O)Oc1c(Oc2ccccc2)c(Oc2ccccc2)c(OC(=O)CC)c2ccccc12`, the logP in series [1] is 5.8. Also, in series [2], the inhibition entry is “Insoluble”. For the same compound, the Significance entry in series [3] is on record as “Insoluble”.

As for `CC(=O)Oc1c(Oc2ccccc2)c(Oc2ccccc2)c(OC(C)=O)c2ccccc12`, the logP in series [1] was found to be 4.8. In addition, the inhibition entry in series [2] was “Insoluble”. Besides, the Significance result in series [3] was “Insoluble”.

For `O=C(Oc1c(Oc2ccccc2)c(Oc2ccccc2)c(OC(=O)c2ccccc2)c2ccccc12)c1ccccc1`, the lipophilicity (logP) in series [1] was 7.9. Moreover, the inhibition entry in series [2] is given as “Insoluble”. Further, the Significance entry in series [3] is on record as “Insoluble”.

As for `COc1c(OC)c(OC(=O)C(C)(C)C)c2cc(C)c(C)cc2c1OC(=O)C(C)(C)C`, the logP in series [1] was 6.5. Also, the Significance result in series [6] was “Not Active”. In series [5], this compound showed an Inhibition of 6%.

Compound `CCCC(=O)Oc1c(OC)c(OC)c(OC(=O)CCC)c2cc(C)c(C)cc12` had a logP in series [1] of 5.4. The Significance entry in series [6] is reported as “Not Active”. Moreover, the Inhibition in series [5] is listed as 14%.

Take `COc1c(OC)c(OC(=O)C(C)(C)C)c2cc(Cl)ccc2c1OC(=O)C(C)(C)C`: in series [1], the logP stood at 6.6. Besides, in series [6], the Significance result is reported as “Not Active”. The same compound gave an Inhibition in series [5] of 11%.

For `COc1c(OC)c(OC(=O)C(C)(C)C)c2ccccc2c1OC(=O)C(C)(C)C`, the logP in series [1] came out at 5.69. Further, the Significance entry in series [6] is given as “Not Active”. In series [5], this compound had an Inhibition of 0%.

In series [1], `CCCOc1c(OCCC)c(OC(=O)CCC)c2cc(Cl)ccc2c1OC(=O)CCC` came in with a log partition coefficient (logP) of 7.6. The Significance entry in series [6] is listed as “Not Active”. This compound also displayed an Inhibition in series [5] of 2%.

In series [1], `CCC(=O)Oc1c(OC(C)C)c(OC(C)C)c(OC(=O)CC)c2cc(Cl)ccc12` displayed a logP of 5.8. For the same compound, in series [6], the Significance entry was “Not Active”. The Inhibition in series [5] is reported as 16%.

With `COc1ccc2c(OC(=O)C(C)(C)C)c(OC)c(OC)c(OC(=O)C(C)(C)C)c2c1`, in series [1], the logP was 5.4. In addition, in series [6], the Significance entry is recorded as “Not Active”. The compound further had an Inhibition in series [5] of 3%.
